Screens from PubChem BioAssay.
RBBP9 inh: inhibitors of human serine hydrolase RBBP9; O75884; recombinant RBBP9, FP-Rh probe fluorescence polarization; inhibition, % at 7.94 µM; 0.2% of 220,000 active;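 active = inhibition above the campaign mean of all tested compounds plus 3 SD, cut at about 14% in these data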;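 note: plate controls were DMSO wells with RBBP9 for no effect and wells lacking RBBP9 protein for full effect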
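Controls: DMSO-treated enzyme wells and wells lacking RBBP9 | Material: RBBP9 protein | Technique: Fluorescence polarization | Replication: Single well per compound, no replicates | Buffer or medium: Tris-NaCl-Pluronic buffer, pH 8.0 | Timing: 30 min compound preincubation, 45 min probe labeling, 25 °C | Read-out basis: Percent inhibition from mP, scaled between DMSO and no-protein wells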
SUMO HTRF inh: inhibitors of human SUMOylation (UBC9); P63279; HTRF SUMOylation assay, SAE1/SAE2 + UBC9, in vitro; inhibition, % at 35 µM; 0.36% of 290,000 active; in the data active = inhibition above about 50%, passing the limit was not always enough; inconclusive = no clear call, values can overlap the other calls
UBC13 inh: human UBC13 polyubiquitination inhibition | UBC13 polyubiquitin chain formation, TR-FRET | P61088 | 0.47% of 330,000 active | AID 485273 | inhibition, % at 20 µM; in the data active = inhibition above about 45%, passing the limit was not always enough; inconclusive = no clear call, values can overlap the other calls
PREPL inh: inhibits the human prolyl oligopeptidase-like enzyme | Q4J6C6 | recombinant PREPL, fluorescence polarization activity-based probe | inhibition, % at 5.96 µM | 0.68% of 320,000 active | AID 2751; in the data active = inhibition above about 43%;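 note: 0% = enzyme with DMSO and 100% = wells lacking enzyme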
ALR H2O2 inh: inhibitors of human sulfhydryl oxidase ALR. AID 485317. inhibition, % (no concentration beside the values). purified ALR, DTT oxidation, H2O2 HRP-luminol luminescence. 3.8% of 290,000 active. P55789;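 active = mean replicate inhibition above about 79%, with every replicate also reaching it, limit read from the data; inconclusive = only one of the two criteria met; inactive = mean below limit and not every replicate reaching it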
Rin1 Abl inh: inhibitors of human Rin1-Abl protein interaction | 0.4% of 360,000 active | P00519+Q13671 | inhibition, % at 7.35 µM | TR-FRET Rin1/Abl binding, biochemical; in the data active = inhibition above about 5%, passing the limit was not always enough
* = called active by the depositor; i = inactive; ? = inconclusive; . = not tested or not shown. In the library only some 4.3% were active in any assay of this set; here they are far more common.

SMILES | RBBP9 inh | SUMO HTRF inh | UBC13 inh | PREPL inh | ALR H2O2 inh | Rin1 Abl inh
CCOC(=O)CCc1n[nH]c(=O)[nH]c1=O | -6 | 6 | 6 | 0 | 5 | 0
COc1ccc(CCN2C(=O)CC(NNC(=O)c3cccc(O)c3)C2=O)cc1 (stereo unspecified) | 4 | -3 | -5 | 2 | 95* | 0
Cc1cccc(C(=O)N/C(=C\c2ccco2)C(=O)N2CCCC2)c1 | . | 8 | -10 | 2 | 95* | 1
CC(=O)Nc1ccc(C2CC(c3ccc(Cl)cc3)=NN2c2ccccc2)cc1 (stereo unspecified) | . | 12 | 21 | 13 | -1 | -1
CCC(C)(C)n1nnnc1C(c1cccnc1)N1CCN(c2cccc(C(F)(F)F)c2)CC1 (stereo unspecified) | 4 | -20 | -3 | 2 | -20 | -3
CC(CCc1ccccc1)NC(=O)CC(C)c1ccccc1 (stereo unspecified) | . | 7 | -2 | 0 | -34 | 2
O=C(CNc1ccc2ccccc2c1)N/N=C/c1ccc(C(=O)O)cc1 | -8 | 19 | 1 | 3 | 67 | 2
CCOc1ccc(CCNC(=O)c2ccc(CS(=O)Cc3ccccc3Cl)o2)cc1 (stereo unspecified) | . | 6 | -8 | 2 | 98* | 4
Cc1ccc(NNS(=O)(=O)c2ccc(C)cc2)cc1 | 5 | -5 | 6 | 4 | 98* | 5
Cc1sc2nc(CSC(C)C(=O)Nc3ccc(C(N)=O)cc3)[nH]c(=O)c2c1C (stereo unspecified) | . | . | 0 | 29 | 100* | 0
O=C(Nc1nnc(-c2ccco2)o1)c1cccc(Cl)c1 | -3 | 11 | -25 | -11 | 96* | -7
O=C(NCC1CCCO1)c1ccc2c(c1)N(Cc1ccccc1)CCS2 (stereo unspecified) | . | 21 | 19 | 11 | 99* | -4
CC(=O)Nc1cccc(NC(=O)CSc2nc(=O)n(Cc3ccccn3)c3c2CCC3)c1 | . | . | -5 | -6 | 98* | 2
O=c1nc2n(c3sc4c(c13)CCCC4)C(CBr)CS2 (stereo unspecified) | -12 | 15 | 2 | 15 | 86* | -1
CSc1ccc(/C=C(\C(=O)O)c2ccc(S(=O)(=O)N3CCCCC3)s2)cc1 | -11 | 20 | 7 | -2 | 90* | -3
Cc1ccccc1-c1nnn(CC(=O)Nc2ccc3c(c2)OCO3)n1 | 1 | 4 | 13 | 2 | 0 | 3
Cc1ccc(C)c(Cn2nc(-c3cc(C)ccc3C)ccc2=O)c1 | . | -10 | 2 | -3 | -2 | 1
COc1ccc([N+](=O)[O-])c(S(=O)(=O)c2ccc(Cl)cc2)n1 | -1 | 20 | -3 | 10 | 75* | 1
CCC1C(=O)N=C(SCC(=O)Nc2ccc(Br)cn2)NC1=O (stereo unspecified) | -7 | 8 | -2 | 6 | 99* | 0
Cc1cc(-n2c(C)cc(C(=O)CSc3nnc4sc5ccccc5n34)c2C)no1 | -4 | -9 | 0 | 7 | -13 | 1
O=C(CN1CCN(c2ccc(O)cc2)CC1)NC(=O)NCc1ccco1 | -3 | -9 | -6 | 14 | 98* | -2
NC(=S)n1[nH]c(-c2ccc([N+](=O)[O-])cc2)c(N=Nc2cccc([N+](=O)[O-])c2)c1=O | -5 | 59* | . | . | . | -3
COc1ccc(C)cc1Nc1n[n+](-c2ccccc2)c(-c2cc(OC)c(OC)cc2Br)s1 | . | 0 | 38 | 5 | . | 2
CN1CCN(C2=C(Cl)C(=O)C(c3cnc(N4CCCCC4)s3)=C(Cl)C2=O)CC1 | 3 | 24 | -18 | 50* | 18 | -2
Cc1cccnc1CNC(=O)C1(C)CCCN1CC(C)C (stereo unspecified) | . | . | . | . | . | -1
SMILES | RBBP9 inh | SUMO HTRF inh | UBC13 inh | PREPL inh | ALR H2O2 inh | Rin1 Abl inh
CC(C)CCN1CCN(Cc2ccc(Sc3nncn3C)o2)CC1CCO (stereo unspecified) | -9 | 15 | 2 | -1 | -14 | 1
CCCC(=O)NC(=S)Nc1ccccc1C(=O)OC | -4 | 18 | 13 | -1 | 61 | 0
NC(=Nc1nc(-c2ccccn2)cc2ccccc12)c1ccccn1 | . | . | . | . | . | -4
CC1CCc2[nH]c3ccc(C(=O)NCCCOC(C)C)cc3c2C1 (stereo unspecified) | -5 | 11 | -18 | 15 | -52 | 2
COc1cc(/C=C(\C#N)C(=O)N2CCCCC2)ccc1O | . | -7 | 0 | -3 | 99* | 0
Cc1nn(C(C)C(=O)NCCc2cccs2)c(=O)c2nn(-c3ccccc3)c(C)c12 (stereo unspecified) | . | 13 | -1 | 11 | -2 | 3
Cc1ccc(C)c(-n2c(-c3ccc4c(c3)OCO4)n[nH]c2=S)c1 | -7 | -7 | 14 | 10 | 83* | -1
CCOC(=O)N1CCC(N2C(=O)c3ccccc3C2Nc2ccc(S(=O)(=O)N3CCOCC3)cc2)CC1 (stereo unspecified) | -5 | -1 | -8 | 4 | -15 | 14*
O=c1[nH]nc(CNc2ccc(C(F)(F)F)cc2)c2ccccc12 | -9 | -7 | 4 | 7 | -17 | -2
CCOc1ccc(NC(=O)NCCN2CCN(c3ccccc3F)CC2)cc1 | . | 7 | -4 | 2 | 15 | 0
c1ccc(-c2cc(N3CCCCCC3)n[nH]2)cc1 | -2 | 1 | 16 | 10 | 98* | -1
Oc1cc2c(cc1O)[C@@H](c1ccccc1)CNCC2 | 12 | 25 | . | . | . | 7
CCOc1ccc(N=Nc2ccc(O)c3ncccc23)cc1 | . | -31 | -161 | . | -35 | 2
CCN(CC)c1ccc(/C=C/c2cccc[n+]2C)c(OC)c1 | . | -10 | i | -52 | 99* | -32
CC(=O)Nc1ccc(SCC(=O)c2cc(C)n(Cc3cccs3)c2C)cc1 | 0 | -25 | 5 | 2 | -11 | -2
c1ccc2nc(N3CCCC3)c(N3CCCC3)nc2c1 | -8 | 3 | 6 | 1 | 99* | -1
N#Cc1ccsc1NC(=O)CSc1nncs1 | . | . | -4 | 10 | 2 | 0
O=C(NCC(=O)N1CCCCCCC1)c1ccc(Br)o1 | . | . | 5 | 4 | 1 | 0
CC(C)c1ccc(NC2CCCN(C(=O)CCc3cn[nH]c3)C2)cc1 (stereo unspecified) | . | 6 | 1 | . | 98* | 2
Cc1cc(=O)[nH]c(Nc2ccc(Cl)cc2)n1 | . | . | 2 | -5 | . | 0
COC(CNC(=O)CSCc1nc(-c2ccc(SC)cc2)oc1C)OC | 4 | 13 | 3 | 8 | 99* | 1
CC1(c2ccccc2)NC(=O)N(CC(=O)Nc2ccc(S(=O)(=O)Nc3ncccn3)cc2)C1=O (stereo unspecified) | . | . | 0 | -12 | 98* | 2
CCOc1ccccc1NC(=O)C1=C(C)NC(=S)NC1c1cccs1 (stereo unspecified) | 5 | -19 | . | -5 | -9 | 2
Oc1c(Br)cc(Br)cc1CNn1cnnc1 | . | -6 | -9 | 9 | 99* | -4
CN(C(=O)COC(=O)C1(C)CC1(Cl)Cl)c1c(N)n(Cc2ccccc2)c(=O)[nH]c1=O (stereo unspecified) | . | . | -2 | 8 | -3 | 0
CCc1cc(=O)oc2c3c(cc(OCC(=O)NCCCCCC(=O)O)c12)OC(C)(C)CC3 | . | 53* | 14 | -8 | -20 | 3
N#CC1=C(N)NC(SCC(=O)Nc2ccccc2)=C(C#N)C12CCCC2 | -1 | 0 | 0 | 1 | 95* | -2
CC(=O)Nc1ccc(/C=C(\C#N)S(=O)(=O)c2ccc(C)cc2)cc1 | . | . | 3 | 11 | -1 | -1
Cn1cc(C(=O)N2CCCC(Nc3ccc(F)cc3)C2)c2ccccc21 (stereo unspecified) | . | -5 | -5 | 32 | 88* | -3
COc1ccc(NC2CCCN(C(=O)c3ccc(OC)cc3OC)C2)cc1 (stereo unspecified) | . | -4 | 0 | 3 | 99* | 2
